From ChEMBL document CHEMBL3585321, “Synthesis and antimicrobial activity of chloramphenicol-polyamine conjugates” (Bioorg Med Chem, 2015)
Activity calls are given as the source filed them. The rule behind the calls is not given here.

Legend:
[1] = tested on: Staphylococcus aureus; assay: Antibacterial activity against methicillin-resistant Staphylococcus aureus GRE2691 assessed as inhibition of bacterial growth; assay type: functional, organism-based
[2] = tested on: Staphylococcus aureus; assay: Antibacterial activity against methicillin-resistant Staphylococcus aureus GRE2272 assessed as inhibition of bacterial growth; assay type: functional, organism-based
[3] = tested on: Staphylococcus aureus; assay: Antibacterial activity against methicillin-resistant Staphylococcus aureus GRE2372 assessed as inhibition of bacterial growth; assay type: functional, organism-based
[4] = Inhibition of Escherichia coli K-12 70S ribosome poly(U)-programmed ribosome (complex C) bearing tRNAPhe at E-site and Ac[3H]Phe-tRNA at P-site assessed as reduction in peptide bond formation using puromycin(S) substrate
[5] = tested on: Staphylococcus aureus; assay: Antibacterial activity against wild type Staphylococcus aureus assessed as inhibition of bacterial growth at antibacterial IC50 level in presence of 10 times IC50 levels of putrescine; assay type: functional, organism-based
Procedure, shortened: (§1)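 Cells started at A560 0.020 in M9 medium with drug at its own growth IC50, alone or with putrescine, spermidine or spermine at 10×IC50. Cultures run until the drug-free control reached A560 0.800. Growth given as percent of control optical density. At least three experiments, two replicates each, mean±SD, p<0.05.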

[6] = tested on: Staphylococcus aureus; assay: Antibacterial activity against wild type Staphylococcus aureus assessed as inhibition of bacterial growth at antibacterial IC50 level in presence of 10 times IC50 levels of spermidine; assay type: functional, organism-based; procedure, shortened: as §1
[7] = tested on: Staphylococcus aureus; assay: Antibacterial activity against wild type Staphylococcus aureus assessed as inhibition of bacterial growth at antibacterial IC50 level in presence of 10 times IC50 levels of spermine; assay type: functional, organism-based; procedure, shortened: as §1
[8] = tested on: Escherichia coli; assay: Antibacterial activity against wild type Escherichia coli K-12 assessed as inhibition of bacterial growth at antibacterial IC50 level in presence of 10 times IC50 levels of putrescine; assay type: functional, organism-based; procedure, shortened: as §1
[9] = tested on: Escherichia coli; assay: Antibacterial activity against wild type Escherichia coli K-12 assessed as inhibition of bacterial growth at antibacterial IC50 level in presence of 10 times IC50 levels of spermine; assay type: functional, organism-based; procedure, shortened: as §1
[10] = tested on: Escherichia coli; assay: Antibacterial activity against wild type Escherichia coli K-12 assessed as inhibition of bacterial growth at antibacterial IC50 level in presence of 10 times IC50 levels of spermidine; assay type: functional, organism-based; procedure, shortened: as §1
[11] = tested on: Escherichia coli; assay: Antibacterial activity against wild type Escherichia coli K-12 assessed as inhibition of bacterial growth; assay type: functional, organism-based
[12] = tested on: Staphylococcus aureus; assay: Antibacterial activity against wild type Staphylococcus aureus assessed as inhibition of bacterial growth; assay type: functional, organism-based
[13] = tested on: Escherichia coli; assay: Antibacterial activity against Escherichia coli BL21(DE3) expressing delta-tolC gene assessed as inhibition of bacterial growth; assay type: functional, organism-based
Procedure, shortened: (§2)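 IC50 from bacterial cultures grown in LB medium without drug or with drug across a range of concentrations, reported in μM. Three independent experiments, each with two replicates, given as mean±SD.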

[14] = tested on: Escherichia coli; assay: Antibacterial activity against Escherichia coli Rosetta(DE3) containing rare tRNA genes and chloramphenicol resistant gene in pLysS plasmid assessed as inhibition of bacterial growth; assay type: functional, organism-based; procedure, shortened: as §2
[15] = tested on: Escherichia coli; assay: Activity of Escherichia coli chloramphenicol acetyltransferase assessed as coenzyme A formation using acetyl coenzyme A at 0.154 mM
[16] = tested on: Escherichia coli; assay: Ratio of Vmax to Km for Escherichia coli chloramphenicol acetyltransferase assessed as coenzyme A formation using acetyl coenzyme A at 0.154 mM
[17] = tested on: Escherichia coli; assay: Antibacterial activity against Escherichia coli lacking chromosomal rrn alleles and containing pKK35 plasmids possessing 23S rRNA A2503C mutant assessed as inhibition of bacterial growth; assay type: functional, organism-based
[18] = tested on: Escherichia coli; assay: Antibacterial activity against Escherichia coli lacking chromosomal rrn alleles and containing pKK35 plasmids possessing 23S rRNA A2058G mutant assessed as inhibition of bacterial growth; assay type: functional, organism-based

CCC[C@@H]1C[C@@H](C(=O)N[C@@H]([C@H]2O[C@H](SC)[C@H](O)[C@@H](O)[C@H]2O)[C@H](C)Cl)N(C)C1
growth inhibition (GI) [1]: Active | growth inhibition (GI) [2]: inactive | growth inhibition (GI) [3]: inactive

CC[C@H]1OC(=O)[C@H](C)[C@@H](O[C@H]2C[C@@](C)(OC)[C@@H](O)[C@H](C)O2)[C@H](C)[C@@H](O[C@@H]2O[C@H](C)C[C@H](N(C)C)[C@H]2O)[C@](C)(O)C[C@@H](C)C(=O)[C@H](C)[C@@H](O)[C@]1(C)O
growth inhibition (GI) [1]: inactive | growth inhibition (GI) [2]: inactive | growth inhibition (GI) [3]: inactive

NCCCNCCCCNCCCNC(=O)CCC(=O)N[C@H](CO)[C@H](O)c1ccc([N+](=O)[O-])cc1 [listing 1 of 3 here]
Ki [4]: 0.75 µM

Cc1onc(-c2ccccc2)c1C(=O)N[C@@H]1C(=O)N2[C@@H]1SC(C)(C)[C@@H]2C(=O)O
growth inhibition (GI) [1]: inactive | growth inhibition (GI) [2]: inactive | growth inhibition (GI) [3]: inactive

NCCCCN(CCCN)C(=O)CCC(=O)N[C@H](CO)[C@H](O)c1ccc([N+](=O)[O-])cc1 [listing 1 of 3 here]
growth inhibition (GI) [5]: inactive | growth inhibition (GI) [6]: inactive | growth inhibition (GI) [7]: inactive | growth inhibition (GI) [8]: inactive | growth inhibition (GI) [9]: inactive | growth inhibition (GI) [10]: inactive

NCCCCN(CCCN)C(=O)CCC(=O)N[C@H](CO)[C@H](O)c1ccc([N+](=O)[O-])cc1 [listing 2 of 3 here]
IC50 [11]: > 150 µM | IC50 [1]: > 200 µM | IC50 [2]: > 100 µM | IC50 [12]: 12.7 µM | IC50 [13]: > 100 µM | IC50 [14]: > 100 µM | IC50 [3]: > 100 µM

CC(=O)N[C@@H]1[C@H](Oc2c3cc4cc2Oc2ccc(cc2Cl)[C@@H](O[C@@H]2O[C@@H](CO)[C@@H](O)[C@H](O)[C@@H]2NC(C)=O)[C@@H]2NC(=O)[C@H](NC(=O)[C@@H]4NC(=O)[C@H]4NC(=O)[C@@H](Cc5ccc(c(Cl)c5)O3)NC(=O)[C@H](N)c3ccc(O)c(c3)Oc3cc(O)cc4c3)c3ccc(O)c(c3)-c3c(O[C@H]4O[C@H](CO)[C@@H](O)[C@@H](O)[C@@H]4O)cc(O)cc3[C@@H](C(=O)O)NC2=O)O[C@@H](CO)[C@@H](O)[C@@H]1O
growth inhibition (GI) [1]: Active | growth inhibition (GI) [2]: Active | growth inhibition (GI) [3]: Active

O=C(N[C@H](CO)[C@H](O)c1ccc([N+](=O)[O-])cc1)c1nc[nH]n1
IC50 [11]: > 300 µM | IC50 [1]: > 100 µM | IC50 [2]: > 100 µM | IC50 [12]: > 100 µM | Ki [4]: 1 µM | IC50 [13]: > 300 µM | IC50 [14]: > 300 µM | IC50 [3]: > 100 µM

CN(C)[C@@H]1C(O)=C(C(N)=O)C(=O)[C@@]2(O)C(O)=C3C(=O)c4c(O)cccc4[C@@](C)(O)[C@H]3C[C@@H]12
growth inhibition (GI) [1]: inactive | growth inhibition (GI) [2]: inactive | growth inhibition (GI) [3]: Active

CN[C@H](CC(C)C)C(=O)N[C@H]1C(=O)N[C@@H](CC(N)=O)C(=O)N[C@H]2C(=O)N[C@H]3C(=O)N[C@H](C(=O)N[C@H](C(=O)O)c4cc(O)cc(O)c4-c4cc3ccc4O)[C@H](O)c3ccc(c(Cl)c3)Oc3cc2cc(c3O[C@@H]2O[C@H](CO)[C@@H](O)[C@H](O)[C@H]2O[C@H]2C[C@](C)(N)[C@H](O)[C@H](C)O2)Oc2ccc(cc2Cl)[C@H]1O
growth inhibition (GI) [1]: Active | growth inhibition (GI) [2]: Active | growth inhibition (GI) [3]: Active

CCCCCCCCCC(=O)N[C@@H](Cc1c[nH]c2ccccc12)C(=O)N[C@H](CC(N)=O)C(=O)N[C@@H](CC(=O)O)C(=O)N[C@@H]1C(=O)NCC(=O)N[C@@H](CCCN)C(=O)N[C@@H](CC(=O)O)C(=O)N[C@H](C)C(=O)N[C@@H](CC(=O)O)C(=O)NCC(=O)N[C@H](CO)C(=O)N[C@@H]([C@H](C)CC(=O)O)C(=O)N[C@@H](CC(=O)c2ccccc2N)C(=O)O[C@@H]1C
growth inhibition (GI) [1]: Active | growth inhibition (GI) [2]: Active | growth inhibition (GI) [3]: Active

GENTAMICIN
growth inhibition (GI) [1]: inactive | growth inhibition (GI) [2]: inactive | growth inhibition (GI) [3]: Active

NCCCN(CCCCN(Cc1ccccc1)Cc1ccccc1)C(=O)CCC(=O)N[C@H](CO)[C@H](O)c1ccc([N+](=O)[O-])cc1 [listing 1 of 2 here]
growth inhibition (GI) [5]: inactive | growth inhibition (GI) [6]: inactive | growth inhibition (GI) [7]: inactive | growth inhibition (GI) [8]: inactive | growth inhibition (GI) [9]: inactive | Km [15]: 37.7 µM | Vmax [15]: 1.54 µM/min | growth inhibition (GI) [10]: inactive | Vmax/Km [16]: 0.041 min⁻¹

NCCCNCCCCNCCCNC(=O)CCC(=O)N[C@H](CO)[C@H](O)c1ccc([N+](=O)[O-])cc1 [listing 2 of 3 here]
growth inhibition (GI) [5]: inactive | growth inhibition (GI) [6]: inactive | growth inhibition (GI) [7]: inactive | growth inhibition (GI) [8]: inactive | growth inhibition (GI) [9]: inactive | growth inhibition (GI) [10]: inactive

NC[C@H]1O[C@H](O[C@H]2[C@H](O)[C@@H](O[C@H]3O[C@H](CO)[C@@H](O)[C@H](N)[C@H]3O)[C@H](N)C[C@@H]2N)[C@H](O)[C@@H](O)[C@@H]1O
growth inhibition (GI) [1]: inactive | growth inhibition (GI) [2]: inactive | growth inhibition (GI) [3]: inactive

NCCCCNC(=O)c1ccccc1C(=O)N[C@H](CO)[C@H](O)c1ccc([N+](=O)[O-])cc1 [listing 1 of 2 here]
IC50 [11]: > 200 µM | IC50 [1]: > 200 µM | IC50 [2]: > 200 µM | IC50 [13]: > 200 µM | IC50 [14]: > 200 µM | IC50 [3]: > 200 µM

NCCCCN(CCCN)C(=O)CCC(=O)N[C@H](CO)[C@H](O)c1ccc([N+](=O)[O-])cc1 [listing 3 of 3 here]
Ki [4]: 1.2 µM

CC(=O)O[C@H]1C[C@@]2(C)[C@@H](C[C@@H](O)[C@H]3[C@@]4(C)CC[C@@H](O)[C@@H](C)[C@@H]4CC[C@@]32C)/C1=C(\CCC=C(C)C)C(=O)O
growth inhibition (GI) [1]: inactive | growth inhibition (GI) [2]: inactive | growth inhibition (GI) [3]: inactive

NCCCNCCCCNCCCNC(=O)CCC(=O)N[C@H](CO)[C@H](O)c1ccc([N+](=O)[O-])cc1 [listing 3 of 3 here]
IC50 [11]: > 100 µM | IC50 [17]: > 100 µM | IC50 [1]: > 200 µM | IC50 [2]: > 200 µM | IC50 [12]: 45.3 µM | IC50 [18]: > 100 µM | IC50 [13]: > 100 µM | IC50 [14]: > 200 µM | IC50 [3]: > 200 µM

CO[C@@]1(NC(=O)Cc2cccs2)C(=O)N2C(C(=O)O)=C(COC(N)=O)CS[C@@H]21
growth inhibition (GI) [1]: inactive | growth inhibition (GI) [2]: inactive | growth inhibition (GI) [3]: inactive

CO[C@H]1/C=C/O[C@@]2(C)Oc3c(C)c(O)c4c(O)c(c(/C=N/N5CCN(C)CC5)c(O)c4c3C2=O)NC(=O)/C(C)=C\C=C\[C@H](C)[C@H](O)[C@@H](C)[C@@H](O)[C@@H](C)[C@H](OC(C)=O)[C@@H]1C
growth inhibition (GI) [1]: Active | growth inhibition (GI) [2]: Active | growth inhibition (GI) [3]: inactive

NCCCN(CCCCN(Cc1ccccc1)Cc1ccccc1)C(=O)CCC(=O)N[C@H](CO)[C@H](O)c1ccc([N+](=O)[O-])cc1 [listing 2 of 2 here]
Ki [4]: 0.28 µM

NCCCCNCCCCNCCCNC(=O)[C@@H](NC(=O)C(Cl)Cl)[C@H](O)c1ccc([N+](=O)[O-])cc1
Ki [4]: 5 µM

NCCCCNC(=O)CCC(=O)N[C@H](CO)[C@H](O)c1ccc([N+](=O)[O-])cc1 [listing 1 of 2 here]
IC50 [11]: > 200 µM | IC50 [1]: > 200 µM | IC50 [2]: > 200 µM | IC50 [13]: > 200 µM | IC50 [14]: > 200 µM | IC50 [3]: > 200 µM

NCCCCNC(=O)c1ccccc1C(=O)N[C@H](CO)[C@H](O)c1ccc([N+](=O)[O-])cc1 [listing 2 of 2 here]
Ki [4]: 8.45 µM

O=C(CCNC(=O)c1nc[nH]n1)N[C@H](CO)[C@H](O)c1ccc([N+](=O)[O-])cc1
IC50 [11]: > 200 µM | IC50 [1]: > 100 µM | IC50 [2]: > 100 µM | IC50 [12]: 66 µM | Ki [4]: 4 µM | IC50 [13]: > 200 µM | IC50 [14]: > 200 µM | IC50 [3]: > 100 µM

COc1cccc(OC)c1C(=O)N[C@@H]1C(=O)N2[C@@H]1SC(C)(C)[C@@H]2C(=O)O
growth inhibition (GI) [1]: inactive | growth inhibition (GI) [2]: inactive | growth inhibition (GI) [3]: inactive

NCCCCNC(=O)CCC(=O)N[C@H](CO)[C@H](O)c1ccc([N+](=O)[O-])cc1 [listing 2 of 2 here]
Ki [4]: 0.9 µM
